According to ChEMBL document CHEMBL4390639, “Design, Synthesis, and Biological Evaluation of Novel Allosteric Protein Disulfide Isomerase Inhibitors” (J Med Chem, 2019):
Activity calls are given as the source filed them. The rule behind the calls is not given here.

Assays:
[1] = test system: Protein disulfide-isomerase (Homo sapiens), P07237 [H256A]; assay: Binding affinity to recombinant human N-terminal His-tagged PDI H256A mutant expressed in Escherichia coli BL21 (DE3) pLysS assessed as change in melting temperature at 100 uM by ROX dye based thermal shift assay
Sequence of Protein disulfide-isomerase (Homo sapiens), P07237 [H256A] (P07237 whole entry H256A): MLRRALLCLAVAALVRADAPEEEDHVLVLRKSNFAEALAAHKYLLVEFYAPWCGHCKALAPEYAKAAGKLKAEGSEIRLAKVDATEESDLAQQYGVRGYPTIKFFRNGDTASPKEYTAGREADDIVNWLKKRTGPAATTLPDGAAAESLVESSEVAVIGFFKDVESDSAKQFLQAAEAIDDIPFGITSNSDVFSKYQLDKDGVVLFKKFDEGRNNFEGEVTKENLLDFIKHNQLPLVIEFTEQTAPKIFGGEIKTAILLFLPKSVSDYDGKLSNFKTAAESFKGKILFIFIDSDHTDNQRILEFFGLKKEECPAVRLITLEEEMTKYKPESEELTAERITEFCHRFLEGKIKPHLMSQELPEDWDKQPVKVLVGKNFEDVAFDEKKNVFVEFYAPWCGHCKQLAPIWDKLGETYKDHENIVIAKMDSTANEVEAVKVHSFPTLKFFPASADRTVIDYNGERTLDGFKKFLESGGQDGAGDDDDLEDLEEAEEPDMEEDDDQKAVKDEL
Summary of the method: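 Purified wild-type, C53S/C397S or H256A PDI at 0.5 mg/mL in 50 mM Tris, pH 7.0, with or without 100 μM compound, was mixed with ROX dye in a 20 µL well. DMSO (5% in buffer) was the control. Samples were heated 25–99 °C at 1 °C/min, and the Boltzmann melting temperature shift versus DMSO was reported. Mean ± SD of three experiments.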

U-87 MG [2] = assay: Cytotoxicity against human U87MG cells assessed as inhibition of cell growth measured after 72 hrs by MTT assay; format: functional, cell-based, U-87MG ATCC
Summary of the method: (§1)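 A172 and NU04 cells were seeded at 4000 cells/well and U87MG at 5000 cells/well, incubated overnight at 37 °C, 5% CO2, then exposed to compound or vehicle for 72 h. MTT (3 mg/mL) was added for 4 h, formazan was dissolved in DMSO, and absorbance was read at 570 nm. IC50 came from nonlinear regression; mean ± SD of at least three experiments.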

[3] = Cytotoxicity against human NU04 cells assessed as inhibition of cell growth measured after 72 hrs by MTT assay; format: functional, cell-based; summary of the method: as §1
A 172 = assay: Cytotoxicity against human A172 cells assessed as inhibition of cell growth measured after 72 hrs by MTT assay; format: functional, cell-based; summary of the method: as §1
[4] = Solubility of the compound in DMSO; format: physicochemical
[5] = molecular target: Protein disulfide-isomerase (Homo sapiens, UniProt P07237); assay: Inhibition of recombinant human N-terminal His-tagged PDI expressed in Escherichia coli BL21 (DE3) pLysS assessed as reduction in enzyme-mediated bovine insulin aggregation
Sequence of Protein disulfide-isomerase (P07237 whole entry): as the sequence (P07237 whole entry H256A) above, with A256H counted along it

U-87 MG [6] = assay: Cytotoxicity against human U87MG cells assessed as inhibition of cell proliferation at <IC50 treated for 24 hrs, measured after 10 days by colony formation assay relative to control
U-87 MG [7] = assay: Inhibition of colony formation in human U87MG cells assessed as combination index at 1 to 30 uM measured after 24 hrs in presence of arsenic trioxide by crystal violet staining based assay; format: functional, U-87MG ATCC
[8] = molecular target: Eukaryotic translation initiation factor 2 subunit 1 (Homo sapiens) (UniProt P05198); assay: Induction of EIF2alpha phosphorylation in human U87MG cells at 10 ug/ml measured after 2 hrs by Western blot analysis; format: cell-based
Sequence of Eukaryotic translation initiation factor 2 subunit 1 (Homo sapiens) (P05198 whole entry): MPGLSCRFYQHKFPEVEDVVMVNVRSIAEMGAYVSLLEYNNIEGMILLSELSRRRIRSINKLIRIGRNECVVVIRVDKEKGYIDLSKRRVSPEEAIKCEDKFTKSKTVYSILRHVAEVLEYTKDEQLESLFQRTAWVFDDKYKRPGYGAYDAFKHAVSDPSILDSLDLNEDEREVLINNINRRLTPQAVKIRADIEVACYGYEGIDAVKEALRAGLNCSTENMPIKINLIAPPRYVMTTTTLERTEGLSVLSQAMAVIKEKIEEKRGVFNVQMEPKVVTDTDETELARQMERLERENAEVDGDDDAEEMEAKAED
Summary of the method: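 U87MG cells (0.5 x 10^6 per well) exposed to tunicamycin at 10 µg/mL for 2 h. Cells lysed by sonication in Tris/NaCl/Triton X-100/SDS buffer, pH 7.4, and cleared at 13,500×g, 4 °C. Protein was measured by BCA, and 30 µg was run on 10% acrylamide gels and transferred to PVDF. Antibody signal was read by fluorescence imaging.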

[9] = molecular target: Eukaryotic translation initiation factor 2 subunit 1 (Homo sapiens) (UniProt P05198); assay: Induction of EIF2alpha phosphorylation in human A172 cells at 10 ug/ml measured after 2 hrs by Western blot analysis; format: cell-based

SMILES: C[C@]12CC[C@@H]3c4ccc(O)cc4CC[C@H]3[C@@H]1CC[C@@H]2O
- Activity [1]: inactive

SMILES: N#Cc1cccc(/C=C/C(=O)c2ccc(S(=O)(=O)NC3CC3)cc2)c1
- IC50 (U-87 MG [2]; u-87mg atcc): Nd(Insoluble)
- IC50 [3]: Nd(Insoluble)
- IC50 (A 172; a 172): Nd(Insoluble)
- solubility [4]: Insoluble
- IC50 [5]: 1.05 µM

SMILES: N#Cc1cccc(/C=C/C(=O)c2ccc(O)c(F)c2)c1
- inhibition (INH) (U-87 MG [6]): >50%
- IC50 (U-87 MG [2]; Homo sapiens, U-87 MG, 72 h, read-out: IC50): 29.1 µM
- IC50 ([3]; Homo sapiens, 72 h, read-out: IC50): 9.8 µM
- IC50 (A 172; Homo sapiens, A 172, 72 h, read-out: IC50): 21.9 µM
- IC50 [5]: 1.14 µM

SMILES: N#Cc1cccc(/C=C/C(=O)c2ccc(S(N)(=O)=O)cc2)c1
- CI (U-87 MG [7]): <1
- IC50 [5]: 6.64 µM

SMILES: CCCCCCCCCCCCC/C=C/C(=O)N[C@H]1[C@H](O[C@H]2O[C@H](CO)[C@@H](O)[C@H](O)[C@H]2NC(C)=O)O[C@H](C[C@@H](O)[C@H]2O[C@@H](n3ccc(=O)[nH]c3=O)[C@H](O)[C@@H]2O)[C@H](O)[C@@H]1O
- Activity [8]: Active
- Activity [9]: Active
